Columns and labels:
[1] = Solubility in Hanks balanced salt solution at 1 mg after 24 hrs; type: physicochemical
[2] = Permeability from apical to basolateral side of dog MDCK2 cell monolayer assessed as intact drug level in basolateral compartment after 6 hrs; type: ADME, cell-based, Canis lupus familiaris; settings: mdck-ii
Summary of the method: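 MDCK-2 monolayers were grown in DMEM with 10% FBS, seeded at 5 × 10⁵ cells/cm² on 24-mm Transwell inserts, and used at TER 100-300 Ω·cm² (10-20 days). Apical dosing was formally 30-50 µM compound in HBSS with 0.1% DMSO. After 6 h, basolateral solution was analysed by HPLC-UV at 300/370 nm and quantified against standard curves (quantification limit 0.2 µM).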

[3] = Chemical stability assessed as half life of hydrolysis; type: physicochemical
Summary of the method: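 UV-vis spectra (190-500 nm) followed in PBS (20 mM, pH 7.0, ionic strength 0.1 M with KCl)/CH₃CN 1:1 at 25 °C. The reaction was started by adding substrate freshly dissolved in acetonitrile, to a final (3-8) × 10^-5 M. Observed first- and second-step hydrolysis rate constants came from fitting the spectral data to a kinetic equation, and half-life was derived from them.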

[4] = Permeability from apical to basolateral side of dog MDCK1 cell monolayer assessed as intact drug level in basolateral compartment after 6 hrs; type: ADME, cell-based, Canis lupus familiaris; settings: mdck1, 6 h
Summary of the method: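 MDCK-1 cells in DMEM with 10% FBS were seeded at 3 × 10⁵ cells/cm² on 24-mm Transwell inserts and used at TER ~10-15 kΩ·cm² (10-20 days). Compound was applied apically at formally 30-50 µM in HBSS with 0.1% DMSO. Basolateral fluid was taken at 6 h and quantified by HPLC-UV (300/370 nm) against standard curves; quantification limit 0.2 µM.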

Caco-2 = experiment: Permeability from apical to basolateral side of human Caco-2 cell monolayer assessed as intact drug level in basolateral compartment after 6 hrs; type: ADME, cell-based; settings: caco-2, 6 h
Summary of the method: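 Caco-2 cells were cultured in DMEM with 10% FBS, seeded at 3 × 10⁵ cells/cm² on 24-mm Transwell inserts, and tested at TER 1.5-2 kΩ·cm² (10-20 days). Compound at formally 30-50 µM in HBSS with 0.1% DMSO was placed apically. Basolateral content at 6 h was measured by HPLC-UV (300/370 nm) against standard curves; quantification limit 0.2 µM.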

Compound: CC(=O)Oc1cc(OC(C)=O)c2c(=O)c(OC(C)=O)c(-c3ccc(OC(C)=O)c(OC(C)=O)c3)oc2c1
- solubility at 24 h [1]: 1.1 µM
- Activity [2]: 0.5%

Compound: CC(=O)Oc1cc(OC(C)=O)c2c(=O)c(OC(C)=O)c(-c3ccc(OC(C)=O)c(OC(=O)[C@@H](C)NC(=O)OC(C)(C)C)c3)oc2c1
- solubility at 24 h [1]: 12 µM

Compound: CC(=O)Oc1cc(OC(C)=O)c2c(=O)c(OC(C)=O)c(-c3ccc(OC(C)=O)c(OC(=O)c4ccc(NC(=O)OC(C)(C)C)cc4)c3)oc2c1
- solubility at 24 h [1]: 0.4 µM

Compound: CC(C)(C)OC(=O)NCCCC(=O)Oc1cc(-c2oc3cc(O)cc(O)c3c(=O)c2O)ccc1O
- t1/2 [3]: 2.08 h

Compound: CC(C)(C)OC(=O)NCCCCCC(=O)Oc1cc(-c2oc3cc(O)cc(O)c3c(=O)c2O)ccc1O
- t1/2 [3]: 3.67 h

Compound: CC(C)(C)OC(=O)N[C@H]1CC[C@@H](C(=O)Oc2cc(-c3oc4cc(O)cc(O)c4c(=O)c3O)ccc2O)CC1
- t1/2 [3]: 3.31 h

Compound: CC(C)(C)OC(=O)Nc1ccc(C(=O)Oc2cc(-c3oc4cc(O)cc(O)c4c(=O)c3O)ccc2O)cc1
- solubility at 24 h [1]: 0.4 µM

Compound: CC(=O)Oc1cc(OC(C)=O)c2c(=O)c(OC(C)=O)c(-c3ccc(OC(C)=O)c(OC(=O)CCCNC(=O)OC(C)(C)C)c3)oc2c1
- solubility at 24 h [1]: 2.5 µM

Compound: Nc1ccc(C(=O)Oc2cc(-c3oc4cc(O)cc(O)c4c(=O)c3O)ccc2O)cc1
- solubility at 24 h [1]: 1.5 µM

Compound: CC(=O)Oc1cc(OC(C)=O)c2c(=O)c(OC(C)=O)c(-c3ccc(OC(C)=O)c(OC(=O)c4ccc(N)cc4)c3)oc2c1
- solubility at 24 h [1]: 1 µM

Compound: CC(=O)Oc1cc(OC(C)=O)c2c(=O)c(OC(C)=O)c(-c3ccc(OC(C)=O)c(OC(=O)CCCCCNC(=O)OC(C)(C)C)c3)oc2c1
- solubility at 24 h [1]: 3.9 µM

Compound: CC(=O)Oc1cc(OC(C)=O)c2c(=O)c(OC(C)=O)c(-c3ccc(OC(C)=O)c(OC(=O)[C@H]4CC[C@@H](NC(=O)OC(C)(C)C)CC4)c3)oc2c1
- solubility at 24 h [1]: 0.8 µM

Compound: O=c1c(O)c(-c2ccc(O)c(O)c2)oc2cc(O)cc(O)c12 [QUERCETIN]
- solubility at 24 h [1]: 2.3 µM
- Activity [4]: 0.9%
- Activity [2]: 2.7%
- Activity (Caco-2): 1%

From ChEMBL document CHEMBL1140605, “Ester-based precursors to increase the bioavailability of quercetin” (J Med Chem, 2007)
